Tests used:
Eleusine indica [1] = experiment: Herbicidal activity against Eleusine indica assessed as inhibition of fresh weed plant weights at 1404 g ai/ha using pre-emergence treatment protocol under field trials conditions measured 30 days post soil treatment relative to untreated control; assay type: functional; conditions: 720 h
Echinochloa crus-galli [2] = experiment: Herbicidal activity against Echinochloa crus-galli (barnyard grass) assessed as inhibition of shoot growth at […] measured 7 days post treatment; assay type: functional; design: dose or concentration left out as unconfirmed; conditions: 168 h, read-out: GI
Digitaria sanguinalis [3] = experiment: Herbicidal activity against Digitaria sanguinalis (hairy crabgrass) assessed as inhibition of fresh weed plant weights at 300 g ai/ha using pre-emergence treatment protocol under greenhouse conditions relative to untreated control; assay type: functional
In short: (§1)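 Pre-emergence test in plastic pots kept in a greenhouse at 22-25 °C. Fresh weight of aerial plant parts was measured 20 days later, and percent inhibition calculated relative to water-sprayed controls. Metolachlor served as the positive control. Three replicates were run per concentration.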

Zea mays [4] = experiment: Toxicity against Zea mays var. SHEN DAN 17 (maize) assessed as inhibition of fresh weed plant weights at 600 g ai/ha using pre-emergence treatment protocol under greenhouse conditions relative to untreated control; assay type: organism-based; conditions: in vivo, other; in short: as §1
Echinochloa crus-galli [5] = experiment: Herbicidal activity against Echinochloa crus-galli (barnyard grass) assessed as inhibition of fresh weed plant weights at 1404 g ai/ha using pre-emergence treatment protocol under field trials conditions measured 30 days post soil treatment relative to untreated control; assay type: functional; conditions: 720 h
Eleusine indica [6] = experiment: Herbicidal activity against Eleusine indica assessed as inhibition of fresh weed plant weights at 600 g ai/ha using pre-emergence treatment protocol under greenhouse conditions relative to untreated control; assay type: functional; in short: as §1
Portulaca oleracea [7] = experiment: Herbicidal activity against Portulaca oleracea assessed as inhibition of root growth at […] measured 7 days post treatment; assay type: functional; design: dose or concentration left out as unconfirmed; conditions: 168 h, read-out: GI
[8] = tested on: Brassica rapa subsp. oleifera; experiment: Toxicity against Brassica rapa subsp. oleifera var. JING GUAN 1 assessed as inhibition of fresh weed plant weights at 300 g ai/ha using pre-emergence treatment protocol under greenhouse conditions relative to untreated control; assay type: organism-based; conditions: in vivo, other; in short: as §1
Portulaca oleracea [9] = experiment: Herbicidal activity against Portulaca oleracea assessed as inhibition of shoot growth at […] measured 7 days post treatment; assay type: functional; conditions: 168 h, read-out: GI
In short: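 Petri-dish agar assay. A 10 g/L stock of compound in acetone was mixed into molten agar; the untreated control was agar without compound. Seeds were placed on the agar surface and the cups were covered with glass lids. Incubation was 25 ± 1 °C, 50-55% RH, 12 h light/12 h dark, for 7 days. Root and shoot lengths were measured and growth inhibition calculated against the control, in three replicates.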

Echinochloa crus-galli [10] = experiment: Herbicidal activity against Echinochloa crus-galli (barnyard grass) assessed as inhibition of fresh weed plant weights at 150 g ai/ha using pre-emergence treatment protocol under greenhouse conditions relative to untreated control; assay type: functional; in short: as §1
Echinochloa crus-galli [11] = experiment: Herbicidal activity against Echinochloa crus-galli (barnyard grass) assessed as inhibition of fresh weed plant weights at 600 g ai/ha using pre-emergence treatment protocol under greenhouse conditions relative to untreated control; assay type: functional; in short: as §1
Portulaca oleracea [12] = experiment: Herbicidal activity against Portulaca oleracea assessed as inhibition of fresh weed plant weights at 1404 g ai/ha using pre-emergence treatment protocol under field trials conditions measured 30 days post soil treatment relative to untreated control; assay type: functional; conditions: 720 h
Convolvulus arvensis = experiment: Herbicidal activity against Convolvulus arvensis assessed as inhibition of fresh weed plant weights at 1404 g ai/ha using pre-emergence treatment protocol under field trials conditions measured 30 days post soil treatment relative to untreated control; assay type: functional; conditions: 720 h
Echinochloa crus-galli [13] = experiment: Herbicidal activity against Echinochloa crus-galli (barnyard grass) assessed as inhibition of fresh weed plant weights at 300 g ai/ha using pre-emergence treatment protocol under greenhouse conditions relative to untreated control; assay type: functional; in short: as §1
Echinochloa crus-galli [14] = experiment: Herbicidal activity against Echinochloa crus-galli (barnyard grass) assessed as inhibition of root growth at […] measured 7 days post treatment; assay type: functional; design: dose or concentration left out as unconfirmed; conditions: 168 h, read-out: GI
Zea mays [15] = experiment: Toxicity against Zea mays var. SHEN DAN 17 (maize) assessed as inhibition of fresh weed plant weights at 300 g ai/ha using pre-emergence treatment protocol under greenhouse conditions relative to untreated control; assay type: organism-based; conditions: in vivo, other; in short: as §1
Portulaca oleracea [16] = experiment: Herbicidal activity against Portulaca oleracea assessed as inhibition of fresh weed plant weights at 300 g ai/ha using pre-emergence treatment protocol under greenhouse conditions relative to untreated control; assay type: functional; in short: as §1
Portulaca oleracea [17] = experiment: Herbicidal activity against Portulaca oleracea assessed as inhibition of fresh weed plant weights at 600 g ai/ha using pre-emergence treatment protocol under greenhouse conditions relative to untreated control; assay type: functional; in short: as §1
Eleusine indica [18] = experiment: Herbicidal activity against Eleusine indica assessed as inhibition of fresh weed plant weights at 300 g ai/ha using pre-emergence treatment protocol under greenhouse conditions relative to untreated control; assay type: functional; in short: as §1
[19] = tested on: Brassica rapa subsp. oleifera; experiment: Toxicity against Brassica rapa subsp. oleifera var. JING GUAN 1 assessed as inhibition of fresh weed plant weights at 150 g ai/ha using pre-emergence treatment protocol under greenhouse conditions relative to untreated control; assay type: organism-based; conditions: in vivo, other; in short: as §1
Digitaria sanguinalis [20] = experiment: Herbicidal activity against Digitaria sanguinalis (hairy crabgrass) assessed as inhibition of fresh weed plant weights at 600 g ai/ha using pre-emergence treatment protocol under greenhouse conditions relative to untreated control; assay type: functional; in short: as §1
Portulaca oleracea [21] = experiment: Herbicidal activity against Portulaca oleracea assessed as inhibition of fresh weed plant weights at 150 g ai/ha using pre-emergence treatment protocol under greenhouse conditions relative to untreated control; assay type: functional; in short: as §1
Digitaria sanguinalis [22] = experiment: Herbicidal activity against Digitaria sanguinalis (hairy crabgrass) assessed as inhibition of fresh weed plant weights at 1404 g ai/ha using pre-emergence treatment protocol under field trials conditions measured 30 days post soil treatment relative to untreated control; assay type: functional; conditions: 720 h
Digitaria sanguinalis [23] = experiment: Herbicidal activity against Digitaria sanguinalis (hairy crabgrass) assessed as inhibition of fresh weed plant weights at 150 g ai/ha using pre-emergence treatment protocol under greenhouse conditions relative to untreated control; assay type: functional; in short: as §1
Eleusine indica [24] = experiment: Herbicidal activity against Eleusine indica assessed as inhibition of fresh weed plant weights at 150 g ai/ha using pre-emergence treatment protocol under greenhouse conditions relative to untreated control; assay type: functional; in short: as §1
Zea mays [25] = experiment: Toxicity against Zea mays var. SHEN DAN 17 (maize) assessed induction of crop injury at 1404 g ai/ha using pre-emergence treatment protocol under field trials conditions measured 30 days post soil treatment; assay type: organism-based; conditions: in vivo, other, 720 h
[26] = tested on: Brassica rapa subsp. oleifera; experiment: Toxicity against Brassica rapa subsp. oleifera var. JING GUAN 1 assessed as inhibition of fresh weed plant weights at 600 g ai/ha using pre-emergence treatment protocol under greenhouse conditions relative to untreated control; assay type: organism-based; conditions: in vivo, other; in short: as §1

SMILES: CCc1cccc(C)c1N(C(=O)CCl)C(C)COC (configuration not stated) [METOLACHOR]
- inhibition at 1404 g/ha (Eleusine indica [1]): 99%
- inhibition of growth (Echinochloa crus-galli [2]): 88%
- inhibition at 300 g/ha (Digitaria sanguinalis [3]): 76%
- inhibition (INH) (Zea mays [4]): 2%
- inhibition at 1404 g/ha (Echinochloa crus-galli [5]): 100%
- inhibition at 600 g/ha (Eleusine indica [6]): 97%
- inhibition of growth (Portulaca oleracea [7]): 74%
- inhibition (INH) [8]: 9%
- inhibition of growth at 100000 µg/mL (Portulaca oleracea [9]): 62%
- inhibition at 150 g/ha (Echinochloa crus-galli [10]): 25%
- inhibition at 600 g/ha (Echinochloa crus-galli [11]): 50%
- inhibition at 1404 g/ha (Portulaca oleracea [12]): 100%
- inhibition at 1404 g/ha (Convolvulus arvensis): 47%
- inhibition at 300 g/ha (Echinochloa crus-galli [13]): 39%
- inhibition of growth (Echinochloa crus-galli [14]): 80%
- inhibition (INH) (Zea mays [15]): 2%
- inhibition at 300 g/ha (Portulaca oleracea [16]): 57%
- inhibition at 600 g/ha (Portulaca oleracea [17]): 60%
- inhibition at 300 g/ha (Eleusine indica [18]): 98%
- inhibition (INH) [19]: 0%
- inhibition at 600 g/ha (Digitaria sanguinalis [20]): 90%
- inhibition at 150 g/ha (Portulaca oleracea [21]): 36%
- inhibition at 1404 g/ha (Digitaria sanguinalis [22]): 95%
- inhibition at 150 g/ha (Digitaria sanguinalis [23]): 43%
- inhibition at 150 g/ha (Eleusine indica [24]): 84%
- Activity (Zea mays [25]): 0%
- inhibition (INH) [26]: 11%

SMILES: Cc1nn(CC(F)(F)F)c(CSC2=NOC(C)(C)C2)c1I
- inhibition of growth (Echinochloa crus-galli [2]): 89%
- inhibition of growth (Portulaca oleracea [7]): 81%
- inhibition of growth at 100000 µg/mL (Portulaca oleracea [9]): 62%
- inhibition at 600 g/ha (Echinochloa crus-galli [11]): 100%
- inhibition of growth (Echinochloa crus-galli [14]): 86%
- inhibition at 600 g/ha (Digitaria sanguinalis [20]): 54%

SMILES: Cc1nn(CC(F)(F)F)c(CSC2=NOC(C)(C)C2)c1Br
- inhibition of growth (Echinochloa crus-galli [2]): 88%
- inhibition of growth (Portulaca oleracea [7]): 80%
- inhibition of growth at 100000 µg/mL (Portulaca oleracea [9]): 54%
- inhibition at 600 g/ha (Echinochloa crus-galli [11]): 82%
- inhibition of growth (Echinochloa crus-galli [14]): 86%
- inhibition at 600 g/ha (Digitaria sanguinalis [20]): 74%

SMILES: Cc1nn(CC(F)(F)F)c(CS(=O)(=O)C2=NOC(C)(C)C2)c1Br
- inhibition of growth (Echinochloa crus-galli [2]): 81%
- inhibition of growth (Portulaca oleracea [7]): 80%
- inhibition of growth at 100000 µg/mL (Portulaca oleracea [9]): 62%
- inhibition at 600 g/ha (Echinochloa crus-galli [11]): 100%
- inhibition of growth (Echinochloa crus-galli [14]): 74%
- inhibition at 600 g/ha (Digitaria sanguinalis [20]): 79%

SMILES: Cc1nn(CC(F)(F)F)c(CS(=O)(=O)C2=NOC(C)(C)C2)c1I
- inhibition of growth (Echinochloa crus-galli [2]): 84%
- inhibition of growth (Portulaca oleracea [7]): 75%
- inhibition of growth at 100000 µg/mL (Portulaca oleracea [9]): 62%
- inhibition at 600 g/ha (Echinochloa crus-galli [11]): 100%
- inhibition of growth (Echinochloa crus-galli [14]): 63%
- inhibition at 600 g/ha (Digitaria sanguinalis [20]): 90%

SMILES: Cc1nn(CC(F)(F)F)c(CSC2=NOC(C)(C)C2)c1Cl
- inhibition of growth (Echinochloa crus-galli [2]): 88%
- inhibition of growth (Portulaca oleracea [7]): 75%
- inhibition of growth at 100000 µg/mL (Portulaca oleracea [9]): 54%
- inhibition at 600 g/ha (Echinochloa crus-galli [11]): 81%
- inhibition of growth (Echinochloa crus-galli [14]): 89%
- inhibition at 600 g/ha (Digitaria sanguinalis [20]): 54%

Source: ChEMBL document CHEMBL3046055, “Synthesis and herbicidal activity of novel N-(2,2,2)-trifluoroethylpyrazole derivatives” (J Agric Food Chem, 2010)
